Measurements taken from ChEMBL document CHEMBL1152456, “A MurF inhibitor that disrupts cell wall biosynthesis in Escherichia coli” (Antimicrob Agents Chemother, 2007).
Values after ≈ are worked out from the molar mass of the structure shown. Active and inactive are the calls of the source. The rule behind the calls is not given here. Positions of bridges follow the written chain, without caps; N, C: chain ends. Non-standard residues stand in square brackets, D forms with d. Residues, ends and D or L forms follow the SMILES beside them. Dab = NCC[C@H](N)C(=O)O

Assays:
[1] = Binding affinity to Escherichia coli MurF by HTS assay in presence of ATP
[2] = Inhibition of Escherichia coli MurF assessed as appearance of UDP-MurNAc-pentapeptide product by HPLC
How it was run: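 HPLC assay of E. coli MurF. Enzyme at 4 nM final in 100 mM Tris-Cl pH 8.5, 5 mM ATP, 300 mM NaCl, preincubated 10 min at room temperature with compound or DMSO. D-Ala-D-Ala and a completed Mpl reaction supplying UDP-MurNAc-tripeptide were then added. Reaction ran 15 min at 37°C and was stopped with trifluoroacetic acid. Pentapeptide and tripeptide peaks were quantified by HPLC to give IC50.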

Escherichia coli [3] = assay: Binding affinity to Escherichia coli MurF assessed as increase in enzyme melting temperature by thermofluor analysis in presence of ATP
How it was run: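 ThermoFluor thermal shift binding assay on E. coli MurF run in the presence of ATP; read-out is the change in Tm.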

Escherichia coli [4] = assay: Antibacterial activity against LPS-deffective Escherichia coli OC2530 by CLSI broth microdilution method; format: functional
How it was run: (§1)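 MICs by CLSI broth microdilution in cation-adjusted Mueller-Hinton broth. Strains came from ATCC or an in-house collection; NovaBlue was purchased.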

Staphylococcus aureus [5] = assay: Antibacterial activity against Staphylococcus aureus ATCC 29213 by CLSI broth microdilution method; format: functional; how it was run: as §1
Escherichia coli [6] = assay: Inhibition of Escherichia coli OC2530 MurF assessed as ratio of UDP-MurNAc-tripeptide/UDP-MurNAc-pentapeptide level at 2 times MIC after 30 mins by HPLC
How it was run: (§2)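 UDP-precursor pools. 125 ml OC2530 cultures at A600 0.3 treated with 2x MIC compound or DMSO for 30 min. Cells chilled, washed in cold 0.9% NaCl and lysed in cold 5% trichloroacetic acid 30 min on ice. Supernatants ether-extracted six times. UDP-MurNAc-tripeptide and -pentapeptide purified and quantitated. One representative of two independent experiments.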

[7] = Binding affinity to Escherichia coli MurF by HTS assay in absence of ATP
Escherichia coli [8] = assay: Antibacterial activity against Escherichia coli OC2605 by CLSI broth microdilution method; format: functional
How it was run: (§3)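 Broth microdilution MIC following CLSI method, in cation-adjusted Mueller-Hinton broth; strains from ATCC or the company strain collection.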

Escherichia coli [9] = assay: Antibacterial activity against Escherichia coli OC9040 by CLSI broth microdilution method; format: functional; how it was run: as §1
Escherichia coli [10] = assay: Antibacterial activity against Escherichia coli ATCC 25922 by CLSI broth microdilution method; format: functional; how it was run: as §1
Pseudomonas aeruginosa = assay: Antibacterial activity against Pseudomonas aeruginosa ATCC 27853 by CLSI broth microdilution method; format: functional; how it was run: as §1
Enterococcus faecalis = assay: Antibacterial activity against Enterococcus faecalis ATCC 29212 by CLSI broth microdilution method; format: functional; how it was run: as §1
Enterococcus faecium = assay: Antibacterial activity against Enterococcus faecium OC3312 by CLSI broth microdilution method; format: functional; how it was run: as §1
Staphylococcus aureus [11] = assay: Antibacterial activity against methicillin-resistant Staphylococcus aureus COL OC3726 by CLSI broth microdilution method; format: functional; how it was run: as §3
Staphylococcus aureus [12] = assay: Antibacterial activity against methicillin-resistant Staphylococcus aureus OC2878 by CLSI broth microdilution method; format: functional; how it was run: as §3
Staphylococcus aureus [13] = assay: Antibacterial activity against Staphylococcus aureus OC4172 by CLSI broth microdilution method; format: functional; how it was run: as §1
Escherichia coli [14] = assay: Antibacterial activity against Escherichia coli NovaBlue by CLSI broth microdilution method; format: functional; how it was run: as §1
Escherichia coli [15] = assay: Antibacterial activity against LPS-deffective Escherichia coli OC2530 by CLSI broth microdilution method in presence of permeabilizer polymyxin B nonapeptide; format: functional
Escherichia coli [16] = assay: Antibacterial activity against Escherichia coli ATCC 25922 by CLSI broth microdilution method in presence of permeabilizer polymyxin B nonapeptide; format: functional; how it was run: as §1
Escherichia coli [17] = assay: Antibacterial activity against Escherichia coli NovaBlue by CLSI broth microdilution method in presence of permeabilizer polymyxin B nonapeptide; format: functional; how it was run: as §1
Escherichia coli [18] = assay: Antibacterial activity against mid-log culture of LPS-deffective Escherichia coli OC2530 assessed as cell lysis at 2 times MIC by optical density study; format: functional, organism-based
How it was run: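 Growth curve. E. coli OC2530 grown with aeration to mid-log (A600 0.3), compound added at 2x MIC final. Samples transferred at once to replicate Bioscreen wells, 37°C with continuous shaking, A580 read every 15 min; 10 wells per culture.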

Escherichia coli [19] = assay: Antibacterial activity against LPS-deffective Escherichia coli OC2530 assessed as cell lysis at 2 times MIC by colony forming assay; format: functional, organism-based
Escherichia coli [20] = assay: Bactericidal activity against LPS-deffective Escherichia coli OC2530 assessed as log reduction in CFU at 2 times MIC after 30 mins relative to control; format: functional
How it was run: (§4)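 Killing. OC2530 at mid-log treated with 2x MIC compound. Aliquots taken from replicate Bioscreen wells at set times, serially diluted in PBS, spiral-plated and colonies counted. Mean ± SD of two independent experiments.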

Escherichia coli [21] = assay: Bactericidal activity against LPS-deffective Escherichia coli OC2530 assessed as log reduction in CFU at 2 times MIC after 3 hrs relative to control; format: functional; how it was run: as §4
Escherichia coli [22] = assay: Effect on muropeptide composition in LPS-deffective Escherichia coli OC2530 assessed as increase in UDP-MurNAc-tripeptide level at 2 times MIC after 30 mins relative to control; format: functional; how it was run: as §2
Escherichia coli [23] = assay: Effect on muropeptide composition in LPS-deffective Escherichia coli OC2530 assessed as decrease in UDP-MurNAc-pentapeptide level at 2 times MIC after 30 mins relative to control; format: functional; set-up: scale not given: the % may be the effect or the level left; how it was run: as §2
Escherichia coli [24] = assay: Ratio of Kd for Escherichia coli MurF in absence of ATP to Kd for Escherichia coli MurF in presence of ATP

IC50 [2] [µM]	ΔTm (Escherichia coli [3]) [°C]	MIC (Escherichia coli [4]) [µg/mL]	MIC (Staphylococcus aureus [5]) [µg/mL]	SMILES	Kd [1] [µM]	Kd [7] [µM]	further results
25	0.74	> 64	> 64	COc1ccc(C(=O)NC(c2ccc(OC)c(OC)c2)c2cc(Cl)c3cccnc3c2O)cc1 (stereo unspecified)			
1.25	1.81	> 32	> 32	COc1cccc(C(=O)NC(/C=C/c2ccccc2)c2cc(Cl)c3cccnc3c2O)c1 (stereo unspecified)	10	3.3	
0.33	1.82	> 32	> 32	COc1ccc(C(NC(=O)c2cccc(OC)c2)c2cc(Cl)c3cccnc3c2O)cc1 (stereo unspecified)	11	2.5	
0.75	1.59	> 32	> 32	COc1cccc(C(=O)NC(c2ccc3c(c2)OCO3)c2cc(Cl)c3cccnc3c2O)c1 (stereo unspecified)	4.5	3.3	
1.9	2.2	> 32	> 32	COc1cccc(C(=O)NC(c2ccccc2OC)c2cc(Cl)c3cccnc3c2O)c1 (stereo unspecified)	14	10	

More lines, now with the values behind:

SMILES	IC50 [2] [µM]	ΔTm (Escherichia coli [3]) [°C]	MIC (Escherichia coli [4]) [µg/mL]	MIC (Staphylococcus aureus [5]) [µg/mL]	Kd [1] [µM]	Kd [7] [µM]	further results
Cc1ccc(C(NC(=O)c2ccccc2)c2ccc3cccnc3c2O)cc1 (stereo unspecified)	0.87	2.41	32 (≈ 86.9 µM)	32 (≈ 86.9 µM)	20	33	Ratio (Escherichia coli [6]): 0.02
O=C(Nc1ccc(F)cc1)OC(CCN1CCC(O)(c2ccc(Cl)cc2)CC1)c1ccccc1 (stereo unspecified)	26		8 (≈ 16.6 µM)	16 (≈ 33.1 µM)			MIC (Escherichia coli [8]): > 32 µg/mL; MIC (Escherichia coli [9]): > 32 µg/mL; MIC (Escherichia coli [10]): > 32 µg/mL; MIC (Pseudomonas aeruginosa): > 32 µg/mL; MIC (Enterococcus faecalis): 16 µg/mL (≈ 33.1 µM); MIC (Enterococcus faecium): 16 µg/mL (≈ 33.1 µM); MIC (Staphylococcus aureus [11]): 16 µg/mL (≈ 33.1 µM); MIC (Staphylococcus aureus [12]): 16 µg/mL (≈ 33.1 µM); MIC (Staphylococcus aureus [13]): 8 µg/mL (≈ 16.6 µM); MIC (Escherichia coli [14]): > 64 µg/mL; MIC (Escherichia coli [15]): 4 µg/mL; MIC (Escherichia coli [16]): 16 µg/mL; MIC (Escherichia coli [17]): 16 µg/mL; Activity (Escherichia coli [18]): Active; Activity (Escherichia coli [19]): Active; Activity (Escherichia coli [20]): 1; Activity (Escherichia coli [21]): 5; fold change (FC) (Escherichia coli [22]): 15; Activity (Escherichia coli [23]): 50%
O=C(NC(c1ccccc1F)c1ccc2cccnc2c1O)c1ccccc1 (stereo unspecified)	0.8	3.35	16 (≈ 43 µM)	32 (≈ 85.9 µM)	20	20	
COc1ccc(C(NC(=O)c2ccccc2)c2ccc3cccnc3c2O)cc1OC (stereo unspecified)	16	2.86	8 (≈ 19.3 µM)	32 (≈ 77.2 µM)	14	100	Ratio (Escherichia coli [24]): 4; Ratio (Escherichia coli [6]): 0.04
N[C@@H]1CONC1=O [CYCLOSERINE]			64 (≈ 627 µM)	32 (≈ 313 µM)			Ratio (Escherichia coli [6]): 30.3; MIC (Escherichia coli [8]): 16 µg/mL (≈ 157 µM); MIC (Escherichia coli [9]): 32 µg/mL (≈ 313 µM); MIC (Escherichia coli [10]): 32 µg/mL (≈ 313 µM); MIC (Pseudomonas aeruginosa): > 128 µg/mL; MIC (Enterococcus faecalis): 128 µg/mL (≈ 1250 µM); MIC (Enterococcus faecium): 64 µg/mL (≈ 627 µM); MIC (Staphylococcus aureus [11]): 32 µg/mL (≈ 313 µM); MIC (Staphylococcus aureus [12]): 64 µg/mL (≈ 627 µM); MIC (Staphylococcus aureus [13]): 32 µg/mL (≈ 313 µM); MIC (Escherichia coli [14]): 64 µg/mL (≈ 627 µM); MIC (Escherichia coli [15]): 64 µg/mL; MIC (Escherichia coli [16]): 32 µg/mL; MIC (Escherichia coli [17]): 64 µg/mL; Activity (Escherichia coli [18]): Active; Activity (Escherichia coli [19]): Active; Activity (Escherichia coli [20]): 0.5; Activity (Escherichia coli [21]): >5
CC(C)C[C@@H]1NC(=O)[C@@H](Cc2ccccc2)NC(=O)[C@H](CCN)NC(=O)[C@@H](NC(=O)[C@H](CCN)NC(=O)[C@@H](N)[C@@H](C)O)CCNC(=O)[C@H]([C@@H](C)O)NC(=O)[C@H](CCN)NC(=O)[C@H](CCN)NC1=O [POLYMYXIN B NONAPEPTIDE] (H-T[Dab][Dab][Dab][dF]L[Dab][Dab]T; lactam 3-C)			6.2 (≈ 6.44 µM)	50 (≈ 51.9 µM)			MIC (Escherichia coli [14]): 25 µg/mL (≈ 26 µM)
O=C(NC(c1ccc2c(c1)OCO2)c1ccc2cccnc2c1O)c1ccccc1 (stereo unspecified)	0.44	1.74	32 (≈ 80.3 µM)	32 (≈ 80.3 µM)	12	50	Ratio (Escherichia coli [24]): 4
